Assay results pooled from the literature.
Protocols differ between the studies behind these lines.

SMILES | species | sample | route | dose | notes | Tmax [min]
NCc1cc2c(cc1F)C(=O)N(C1CCC(=O)NC1=O)C2 (stereo not drawn) | male CD-1 mouse | plasma | oral | 10 mg/kg |  | 48
Cc1ccc(N(c2ccc(NC(=O)CN(C)c3ccccc3N3CCCC3=O)cc2)C(C)C)cc1 | male CD-1 mouse | plasma | oral | 20 mg/kg |  | 40.2
COCC(=O)N1CCc2[nH]c3c(Cl)c(Cl)ccc3c2[C@@H]1C | C57BL/6 mouse | blood | intravenous | 1 mg/kg |  | 5
OCc1ccc(-c2nn(Cc3ccccc3)c3ccccc23)o1 | male CD-1 mouse | plasma | oral | 10 mg/kg |  | 15
COC1=CC(c2ccc[nH]2)=N/C1=C\c1[nH]c(Cc2ccc(OC(F)(F)F)cc2)cc1Cc1ccc(OC(F)(F)F)cc1 | male CD-1 mouse | plasma | oral | 40 mg/kg | single dose | 240
Cc1[nH]c(C)c(S(=O)(=O)Nc2ccc(C(F)(F)F)c(Cl)c2)c1C(=O)N1CCC(F)(F)C1 | male CD-1 mouse | plasma | intraperitoneal | 40 mg/kg |  | 60
Cc1nc2ccc(OCc3ccc(C(F)(F)F)cc3)cc2[nH]1 | male BALB/c mouse | plasma | oral | 10 mg/kg |  | 15
CN(C)C(=O)c1cc2cnc(Nc3ccc(-c4ccc5c(=O)cc(N6CCOCC6)oc5c4)cc3)nc2n1C1CCCC1.Cl | BALB/c mouse | plasma | intravenous | 2 mg/kg |  | 6
NCc1ccc(-c2nn(Cc3ccncc3)c3ccccc23)o1 | male CD-1 mouse | plasma | oral | 10 mg/kg |  | 30
Cc1ccc(OCC(=O)N[C@@H](Cc2c[nH]c3ccccc23)C(=O)OC(C)C)cc1 | male Sprague-Dawley mouse | plasma | oral | 20 mg/kg |  | 72
COc1ccc(C[C@H](NC(=O)[C@H](C)NC(=O)CN2CCOCC2)C(=O)N[C@@H](Cc2ccccc2)C(=O)C2(C)CO2)cc1 (stereo in doubt) | mouse | plasma | oral | 20 mg/kg | single dose | 18
FC(F)(F)CN1CC(n2cc(Oc3ccn4nc(Cl)cc4n3)cn2)C1 | FVB mouse | blood | oral |  | single dose | 30
Cc1ccc(CCC(=O)Nc2nnc(S(N)(=O)=O)s2)cc1 | male BALB/c mouse | plasma | oral | 20 mg/kg |  | 10
NCc1ccc(-c2nn(Cc3ccccc3)c3ccccc23)o1 | male CD-1 mouse | plasma | intraperitoneal | 30 mg/kg |  | 30
COC1=CC(c2ccc[nH]2)=N/C1=C\c1cc(Cc2ccc(OC(F)(F)F)cc2)c(C)[nH]1.Cl | male CD-1 mouse | liver | oral | 40 mg/kg | single dose | 1440
